Most compounds without a hit are left out; they make up all but 3.5% or so of the library.
HIV Env fusion: inhibitors of HIV Env-mediated cell fusion; HeLa-JRFL Env/CEM21 cell fusion, luciferase; inhibition, % at 12.3 µM; 1.1% of 360,000 active;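 active means mean replicate inhibition score of at least 50 and every replicate individually at or above 50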;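 further: 0% = plate neutral controls and 100% = maraviroc near 300 nM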
FGF22 binding: binders of recombinant human FGF22 by thermal shift. Q9HCT0. SYPRO orange fluorescence; percent of sucrose octasulfate shift, DMSO zero. activity (Tm shift, normalised), % at 9.99 µM. 1.5% of 340,000 active. AID 651658;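 active means mean Tm shift, scaled 0 neutral to 100 positive control, at about 1.3% or above, every replicate too, limit read from the data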
Target sequence (Q9HCT0 whole entry, looked up): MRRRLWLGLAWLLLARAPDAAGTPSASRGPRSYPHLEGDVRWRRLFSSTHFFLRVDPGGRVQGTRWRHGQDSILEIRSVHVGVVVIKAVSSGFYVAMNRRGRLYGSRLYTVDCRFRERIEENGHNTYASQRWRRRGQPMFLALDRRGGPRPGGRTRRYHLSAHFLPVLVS
PGC1a acetyl inh: modulators of PGC1a acetylation. U2OS PGC1a acetylation, AlphaScreen anti-acetyl-lysine; with virally co-expressed GCN5 acetyltransferase. 0.17% of 350,000 active. inhibition, % at 15.6 µM;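 active means every replicate shows inhibition of at least 40%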;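 further: 0% = neutral control wells and 100% = positive control wells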
Cneo AK release: Cryptococcus neoformans lysis via adenylate kinase release | C. neoformans lysis, adenylate kinase release luminescence, 4 h; normalised: neutral wells 0, clomiphene wells 100 | lysis activity, % at 15 µM | 0.2% of 360,000 active | AID 651654;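 active means mean lysis activity across replicates of at least 80%, whatever share of replicates individually reach that level; inactive means mean lysis activity below 80%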
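Schedule: static 4 h at 37 °C with compound, 1 h detection; system: C. neoformans cells; benchmarks: Clomiphene as positive control; buffer or medium: fresh YPD medium; measure: luminescence rise reflecting yeast cell lysis; measured by: luminescent adenylate kinase detection reagent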
ERAP1 HTS inh: inhibitors of human ERAP1 aminopeptidase | Q9NZ08 | recombinant ERAP1, Leu-AMC fluorescence, 60 min | inhibition, % at 10.7 µM | 0.15% of 340,000 active | AID 652197;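 active means mean replicate inhibition of at least 30%, or all replicates individually reaching that 30% level; inactive means mean below 30% and not every replicate reaching it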;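 further: 0% = neutral control wells and 100% = L-leucinethiol positive control wells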
Ecoli rRNA inh: inhibitors of bacterial rRNA selective over humanized ribosomes | AID 720706 | GFP signal change (wild-type ribosome), % (concentration not given with the values) | E. coli WT GFP vs humanized-ribosome RFP mutants, fluorescence, 24 h; hits give low values; DMSO median 0, no signal -100 | 1.6% of 350,000 active;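 active means significant combined selectivity score with lowered wild-type GFP, culture density cut under 30%, mutant RFP and density less affected; inactive means any of these conditions unmet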
The depositor's hits bear a star; i = inactive; / = no result given; [ ] = another dose, or the depositor's remark.

SMILES	HIV Env fusion	FGF22 binding	PGC1a acetyl inh	Cneo AK release	ERAP1 HTS inh	Ecoli rRNA inh
CN1c2ccc(-c3ccccc3)cc2[C@H]2[C@H](CCN2C(=O)c2cccc(F)c2)[C@H]1CO	/	-1	-4	1	2	-2
COC(=O)C(CCCN1C(=O)c2ccccc2C1=O)(NC(C)=O)c1nnn(C)n1 (stereo unspecified)	-21	0	13	1	0	15
COc1ccc(N(C(=O)CCl)C(C(=O)NCCc2ccccc2)c2cccs2)cc1Cl (stereo unspecified)	42	0	/	/	2	-12
COc1ccc(CC(=O)O/N=C(\N)c2ccc(OC)cc2)cc1	-41	0	14	-1	-4	-19*
COc1ccc(-c2csc(Nc3ccc(Oc4ccccc4)cc3)n2)cc1	77*	0	13	-13	/	-20
O=C(C[C@@H]1C=C[C@@H](NC(=O)c2ccccc2)[C@H](CO)O1)NCc1ccc(Oc2ccccc2)cc1	57*[16.7 µM]	0	6	1	0	0
Cc1cccc(Nc2nc(N)nc(CN3CCC(C)CC3)n2)c1C	/	0	4	0	-2	15
COC(=O)c1ccccc1S(=O)(=O)N1CCC(C(=O)NCc2ccccn2)CC1	11	43*	12	-3	-1	9
CN1c2ccccc2-c2nc3ccccc3n2C1c1ccncc1 (stereo unspecified)	40	/	-11	0	11	-23*
COc1ccccc1CN(C)CC(=O)Nc1ccc(Cl)cc1F	18	/	/	/	-2	-44
C[C@H](CO)N1C[C@H](C)[C@H](CN(C)Cc2ccccc2)Oc2cc(-c3cncnc3)ccc2S1(=O)=O	7[16.7 µM]	0	0	-5	-5	2
COc1cccc(S(=O)(=O)N[C@@H]2CC[C@@H](CC(=O)NCc3ccncc3)O[C@H]2CO)c1	14[16.7 µM]	0	-5	32	3	0
O=CNc1cc(-c2ccsc2)cn2c(-c3ccccc3)cnc12	-33	0	/	146*	0	14
C[C@@H]1CN([C@@H](C)CO)S(=O)(=O)c2ccc(C#Cc3ccccn3)cc2O[C@H]1CN(C)Cc1ccccc1	7[16.7 µM]	0	-2	101*	0	-7
CN(Cc1ccccc1)C(=O)C(C(=O)c1ccc(F)cc1)n1cc(Cl)ccc1=O (stereo unspecified)	-3	0	6	/	1	-30*
Cc1cc(C)n2nc(SC(C)C(=O)N3CC(C)OC(C)C3)nc2n1 (stereo unspecified)	/	43*	16	0	2	3
Cc1ccc(S(=O)(=O)OCCC2=CC(=O)CCN2Cc2ccccc2)cc1	-19	0	63*	-1	5	-18
CCN(CC)CCN(C(=O)c1ccc2c(c1)OCCO2)c1nc2c(Cl)cccc2s1	8	0	/	0	-3	-22*
COc1ccc(OC)c(-c2nc(CN3CCCCC3c3cccnc3)c(C)o2)c1 (stereo unspecified)	1	0	-7	/	9	-5
C[C@H]1CN([C@@H](C)CO)C(=O)Cc2cc(NC(=O)Nc3ccc(F)cc3)ccc2O[C@@H]1CN(C)CC1CC1	2[16.7 µM]	0	20	64	1	9
CCC(=O)Nc1ccc(C(=O)OCC(=O)c2cccs2)cc1	-4	0	-15	0	0	5
CC1CCN(C2=C(NS(=O)(=O)c3ccc(Cl)cc3)C(=O)c3ccccc3C2=O)CC1	1	0	5	-1	13	9
C[C@@H]1CN([C@@H](C)CO)C(=O)c2cccc(NC(=O)CCCCCC(=O)Nc3ccccc3N)c2O[C@H]1CN(C)Cc1ccc(-c2ccccc2)cc1	/	-1	-32	/	-1	0
CCOC(=O)N1CCC(N2CCN(S(=O)(=O)c3ccc(NC(C)=O)cc3)CC2)CC1	/	/	-1	0	-3	0
CCCc1cc(N2CCOCC2)n2ncc(-c3ccccc3)c2n1	24	0	-8	-1	4	-3
SMILES	HIV Env fusion	FGF22 binding	PGC1a acetyl inh	Cneo AK release	ERAP1 HTS inh	Ecoli rRNA inh
CCCCn1c(SCC(=O)NCc2ccc3c(c2)OCO3)nnc1C(CC)N(C)C (stereo unspecified)	/	/	44*	-2	-4	10
CCC1(c2ccc(F)cc2)NC(=O)N(CC(=O)Nc2ccc(S(N)(=O)=O)cc2)C1=O (stereo unspecified)	-10	0	/	/	-2	11
C[C@@H]1CN([C@H](C)CO)C(=O)c2cc(C#CC(C)(C)O)cnc2O[C@@H]1CN(C)Cc1ccccn1	9[16.7 µM]	0	7	-7	-1	7
C[C@@H]1CN([C@H](C)CO)C(=O)c2cc(NS(=O)(=O)c3ccc(Cl)cc3)ccc2O[C@@H](C)CCCCO[C@@H]1CN(C)Cc1ccccc1	65*[16.7 µM]	/	6	0	-2	-10
CCOC(=O)C1CCCN(C(=O)c2ccc3c(=O)n(CCOC)c(=S)[nH]c3c2)C1 (stereo unspecified)	66*	/	-21	-3	/	/
CC(C)(C)NC(=O)C(c1ccncc1)N(Cc1cccs1)C(=O)c1csnn1 (stereo unspecified)	7	0	10	1	-2	2
NC(=O)COC(=O)c1cccc(S(=O)(=O)N2CCN(c3ccccc3)CC2)c1	8	0	/	/	0	5
CN1CCc2c1nc1ccccc1c2N=C1CCCN1Cc1ccccc1	25	43*	/	/	-5	-12
C=CCn1c(-c2cc(-c3ccc(C)cc3)nc3ccccc23)n[nH]c1=S	8	42	18	/	-2	-29*
Cc1ccc(NC(=O)CSc2nnc(-c3cccnc3)s2)cc1	-16	/	-4	5	/	/
C[C@H]1CCCCO[C@H](CN(C)Cc2ccc(C(F)(F)F)cc2)[C@@H](C)CN([C@@H](C)CO)C(=O)c2cc(NC(=O)Nc3ccc(F)cc3)ccc2O1	58*[16.7 µM]	0	1	0	1	-1
O=C(O)CCCN1C(=O)c2ccc(C(=O)c3cccc([N+](=O)[O-])c3)cc2C1=O	8	43*	2	1	-8	8
Cc1ccn2cc(-c3cccc(S(=O)(=O)N4CC(C)OC(C)C4)c3)nc2c1 (stereo unspecified)	-8	0	-4	0	-1	-5
O=C1C2CC=C(Cl)CC2C(=O)N1CCc1c[nH]c2ccccc12 (stereo unspecified)	/	/	-7	-2	1	-26*
COc1ccc(C)cc1NCc1cc(=O)oc2cc(-c3ccccc3)c(O)cc12	-12	/	/	/	/	/
CC(NC(=O)CN1C(=O)NC(Cc2ccccc2)(Cc2ccccc2)C1=O)C12CC3CC(CC(C3)C1)C2 (stereo unspecified)	/	/	-10	3	/	/
CN(C)S(=O)(=O)c1ccc2c(c1)nc(CCC(=O)NCC(=O)Nc1ccc(F)c(F)c1F)n2C	-41	44*	7	1	2	4
COc1ccc(OC)c(/C=C/C(=O)N2CCN(S(=O)(=O)c3ccc(C)cc3C)CC2)c1	-3	0	-11	0	-23	/
O=C(Nc1ccc(F)c(Cl)c1)Nc1cnccn1	-16	44*	/	/	-2	2

Screening results from PubChem BioAssay.
